The values below come from ChEMBL document CHEMBL5226322, “Harnessing the Role of HDAC6 in Idiopathic Pulmonary Fibrosis: Design, Synthesis, Structural Analysis, and Biological Evaluation of Potent Inhibitors” (J Med Chem, 2021).

The nature of data set [1]: Metabolic stability in human liver microsome assessed as apparent decay constant at 5 uM in presence of NADPH incubated up to 60 mins by HPLC analysis. In kind it is ADME. As to conditions: microsomes, 1 h. The method, boiled down:
(§1)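 Compound at 5 μM, added in MeCN, incubated at 37 °C in 100 mM phosphate buffer pH 7.4 with 0.5 mg/mL human liver microsomal protein. Reaction started with an NADPH-generating system (2 mM NADPH, glucose-6-phosphate, G6P dehydrogenase, MgCl2). Stopped with MeCN at time points over 0–60 min. Remaining compound measured by RP-18 HPLC-UV at 254 nm, in triplicate. First-order depletion constant k; CLint = k × incubation volume / microsomal protein.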
Background: Microsomes from liver hold many membrane-bound enzymes, among them those of drug oxidation.

The target of data set [2] is T1, Histone deacetylase 1 (Homo sapiens, UniProt Q13547). Kind of data set: Inhibition of human recombinant HDAC1 using ZMAL (Z-(Ac)Lys-AMC) as fluorogenic substrate incubated for 120 mins by microplate reader assay.
T1 sequence (Q13547 whole entry): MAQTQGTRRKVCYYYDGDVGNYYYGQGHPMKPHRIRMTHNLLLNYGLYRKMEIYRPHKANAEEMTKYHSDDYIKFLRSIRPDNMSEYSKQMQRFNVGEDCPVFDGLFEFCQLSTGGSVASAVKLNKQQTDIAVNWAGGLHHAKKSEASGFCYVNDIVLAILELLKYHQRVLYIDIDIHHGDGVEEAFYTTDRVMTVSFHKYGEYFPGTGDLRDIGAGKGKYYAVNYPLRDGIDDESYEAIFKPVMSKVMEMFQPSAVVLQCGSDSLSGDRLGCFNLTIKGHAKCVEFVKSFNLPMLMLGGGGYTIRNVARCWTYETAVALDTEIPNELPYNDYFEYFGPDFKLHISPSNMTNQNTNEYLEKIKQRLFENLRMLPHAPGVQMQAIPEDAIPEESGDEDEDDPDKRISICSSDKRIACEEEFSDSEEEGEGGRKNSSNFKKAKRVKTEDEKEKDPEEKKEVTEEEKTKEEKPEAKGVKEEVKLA
The target in the next data set is T2, Histone deacetylase 8 (Homo sapiens, UniProt Q9BY41).
T2 sequence (Q9BY41 whole entry): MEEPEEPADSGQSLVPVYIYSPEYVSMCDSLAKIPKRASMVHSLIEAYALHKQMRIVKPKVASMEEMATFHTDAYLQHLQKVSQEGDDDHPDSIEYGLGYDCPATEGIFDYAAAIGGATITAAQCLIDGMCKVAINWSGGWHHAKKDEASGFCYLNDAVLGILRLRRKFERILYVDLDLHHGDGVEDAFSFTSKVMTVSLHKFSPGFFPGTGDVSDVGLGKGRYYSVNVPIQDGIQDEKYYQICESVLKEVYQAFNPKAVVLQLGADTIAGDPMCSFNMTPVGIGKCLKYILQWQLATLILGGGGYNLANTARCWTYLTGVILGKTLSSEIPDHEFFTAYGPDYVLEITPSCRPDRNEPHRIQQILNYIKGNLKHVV
Kind of data set: Inhibition of human recombinant HDAC8 using FLUOR DE LYS fluorometric substrate pre-incubated for 15 mins and followed by substrate addition and measured after 60 mins by microplate reader assay. The method, boiled down: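 Recombinant human HDAC8 at 0.45 U/reaction with 0.5% DMSO; DMSO-only enzyme served as control. Enzyme preincubated 15 min with compound, then Fluor de Lys substrate added (50 μM final) for 1 h at 30 °C. Quenched with 2 μM TSA in Developer II for a further 1 h at 30 °C. Fluorescence read at ex 370/em 450 nm. IC50 from nonlinear dose-response fit.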

Data set [3] is described as follows: Solubility of the compound at pH 3 PBS buffer incubated for 24 hrs by HPLC-UV analysis. In kind it is physicochemical. As to conditions: pH 3, 24 h. The method, boiled down:
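Compound from 10 mM DMSO stock diluted to 250 μM (2.5% DMSO), either in 50 mM acetic acid (pH 3.0) or in 50 mM aqueous PBS (pH 7.4). Shaken 24 h at 25 °C, PTFE-filtered and diluted 1:2. Quantified by RP-18 HPLC-UV at 254 nm against a 250 μM standard in MeCN/water. Run in triplicate and averaged.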

The next data set concerns Airway basal cell. Briefly: Inhibition of cell proliferation in IPF patient derived human Airway basal cell at 20 to 50 nM incubated for 14 days by MTT assay. It is filed as functional, cell-based. The conditions noted are these: dose 20-50 nM, time 14.0 day. The procedure, abridged:
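IPF patient airway basal cell 3D organoid cultures (10⁴ cells in Matrigel, 1:1 BEGM/DMEM) treated 14 days at 1–50 nM, medium changed weekly. Proliferation read by colorimetric MTT on day 14. Mean ± SEM of triplicates, n=3; repeated-measures ANOVA/Friedman test. Reported IC50 is the mean of the count-based and MTT-based IC50s.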

Data set [4] can be described thus: Metabolic stability in human liver microsome assessed as compound remaining at 5 uM in presence of NADPH by HPLC analysis. It is filed as ADME. The conditions noted are these: liver microsomes, read-out: Stability. The procedure, abridged: as §1
Data set [5] in a line: Chemical stability of the compound at pH 3 incubated for 24 hrs by HPLC-UV analysis. In kind it is physicochemical. The conditions noted are these: buffer, read-out: Stability. The procedure, abridged: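 Compound from 10 mM DMSO stock diluted to 250 μM (2.5% DMSO) in 50 mM acetic acid, pH 3.0. Held 24 h at 25 °C with orbital shaking. Analysed by RP-18 HPLC with UV at 254 nm. Percent remaining = peak area at 24 h / peak area at T0 × 100. Run in triplicate and averaged.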

A short description of data set [6]: Metabolic stability in human liver microsome assessed as intrinsic clearance at 5 uM in presence of NADPH incubated up to 60 mins by HPLC analysis. In kind it is ADME. The conditions noted are these: microsomes, 1 h. The method, boiled down: as §1
Data set [7] concerns the target T1, Histone deacetylase 1. Kind of data set: Inhibition of HDAC1 in human U87 cells assessed as increase in acetylation of histone H3 at 5 uM incubated for 30 hrs by western blot analysis. It is filed as cell-based. The procedure, abridged: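 Whole lysates (35 μg) and acid-extracted histones (2 μg) run on SDS-PAGE and blotted for acetylated tubulin or acetyl-histone H3; GAPDH or H4 as loading controls.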

≈ marks a conversion by molar mass, not a printed value. Calls of active or inactive are those of the source. No cut-off for these calls is given here.

For orientation: IC50 means the midpoint of a concentration-inhibition curve. The solubility is the concentration that dissolves in the medium under given conditions. A high value points to a readily soluble substance. For the compound `CN1CCC2(CC1)c1ccccc1N(Cc1ccc(C(=O)NO)cc1)C2c1ccccc1F` (racemic), in data set [1], the K is 0.01297 min⁻¹. The IC50 at Histone deacetylase 1 [2] turned out to be 4.85 µM; at Histone deacetylase 8, 3.49 µM. Moreover, in [3], the solubility amounted to 456 µM (≈ 203 µg/mL). Further, the inhibition result in the data set on Airway basal cell and at Histone deacetylase 1 [7] was “Active” in each case. The remaining at 5 µM in data set [4] was determined as 100%. Also, the remaining at 24 h in data set [5] was found to be 98%. In addition, in [6], the CLH was 27.43 µL/min/mg.
In the case of `CC1(C)c2ccccc2N(Cc2ccc(C(=O)NO)cc2)C1c1cccnc1` (racemic), in data set [1], the K was 0.01357 min⁻¹. For the same compound, the IC50 at Histone deacetylase 1 [2] turned out to be 5.33 µM; at Histone deacetylase 8, 2.17 µM. This compound also displayed a solubility in data set [3] of 459 µM (≈ 171 µg/mL). Further, in the data set on Airway basal cell, the inhibition entry was “Active”. Besides, the remaining at 5 µM in data set [4] was 100%. Also, in [5], the remaining at 24 h is 89%. In [6], the CLH was found to be 25.46 µL/min/mg. For the same compound, the inhibition result at Histone deacetylase 1 [7] is “inactive”.
